Test results as given in the EternaBench riboswitch data.

System: MS2 coat protein
Test: apparent Kd, MS2 coat protein; higher = weaker binding; RNA-MaP array; FMN 200 µM where present
How it was run: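 Stalled E. coli RNA polymerase transcribed the designs on Illumina sequencing-chip clusters. SNAP-549-labelled MS2 coat protein was titrated from 0.7 or 1.5 nM, doubling to 3 µM, without and then with constant ligand, in 100 mM Tris-HCl pH 7.5, 80 mM KCl, 4 mM MgCl2, BSA, DTT, yeast tRNA and Tween-20. Per-cluster binding curves were fitted to green signal normalised to red-channel RNA signal and control-cluster median Fmax. The apparent Kd is the median of the filtered fits.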

[1] = designed as: ON switch for flavin mononucleotide, no ligand
[2] = ligand present: flavin mononucleotide, designed as: ON switch for flavin mononucleotide
[3] = designed as: OFF switch for flavin mononucleotide, no ligand
[4] = ligand present: flavin mononucleotide, designed as: OFF switch for flavin mononucleotide

Sequence | apparent Kd [1] [µM] | apparent Kd [2] [µM] | apparent Kd [3] [µM] | apparent Kd [4] [µM]
GCACGAGACUAAGGAUAUGGAGUGUCAACAUAAAACAUGAGGAUCACCCAUGUAAAGAGUACGAUUCAGAAGGUAGAGACGUGC | 0.041 | 0.0236 | – | –
GUUAACGCAUGAGGAUAUGCUCGCAUUUCAAGAGCAGAAGGUAUGUCUAUAGACAUGAGGAUCACCCAUGUAUUUAUCAUUGAA | 0.245 | 0.0396 | – | –
CGAUCUUCAGUCAGGAUAUGCUGGCACGAAGAGUUGUAGAAGGGACAUGAGGAUCACCCAUGUCGGACGUUGUA | – | – | 0.019 | 0.0174
GUGCACACUCGAGGAUAUCGGAGUUUUCUUCUUCGAGAAGGCGAUUCGUGCCGUGUUAUUUUGGACAUGAGGAUCACCCAUGUG | 0.0934 | 0.0345 | – | –
GCCUAUGUGGAGGAUAUCGACUUCGAAAGAAGUCGAGAAGGCCACACAUGAGGAUCACCCAUGUGAUGCCAGGC | – | – | 0.121 | 0.0859
GUUGGGCCUCCCUCUCCACGUUCAACAUGAGGAUCACCCAUGUAGGAUAUCGUUUGUUUUUUUUACGAGAAGGGCGUACUUCCC | – | – | 0.00899 | 0.00806
GGAUAGGACAGAGGAUAUACGUGCUAGAGAAACUAGCAAAAUUUCCUCACAUGAGGAUCACCCAUGUAGAAGGCUGUCCUAUCG | – | – | 0.0145 | 0.543
AGCUGUGGCCGAGGAUAUCUAUCUCAAAUAACCGAAAUAUAAUCGGACAUGAGGAUCACCCAUGUAGAGAAGGCGGUCUCAGCA | – | – | 0.0145 | 0.0261
CGCUACGUUUCGUAGCAGCUAGGUGAGGAUAUUCAAUUUUUCACAUGAGGAUCACCCAUGUAUGUGAAGAAGGCGCCUAGAAAC | 0.0108 | 0.00481 | – | –
UGUCCAUAGCAGAAGGACAUAAAUUUCCAUGAAAACAUGAGGAUCACCCAUGUAGGAUAUGCUAUGGACUAAGAGCGAAAGCUC | – | – | 0.00521 | 0.0103
UCAUGGUAGCAGGAUAUGCUUGUUUUUUUUUUUGCAGAAGGGCUUACAUGAGGAUCACCCAUGUGAGAGGUCUA | – | – | 0.0145 | 0.0216
UUGAACGUCGUAGGAUAUGUAGGAUAUUCCUACAUGAGGAUCACCCAUGUUGACAUGGAAGAAGGACAGAAGGACGAUGUCCAU | 0.567 | 0.00777 | – | –
GCACGGUAAGUGAGGAUAUACCUCUGGAUACAGAGGUAGAAGGCACAUGAGGAUCACCCAUGUCCUAGCCGUGC | – | – | 0.0367 | 0.271
UCGGCGCGAGGAUAUGCGGUUUGUGCUUUGGGCCCUGGCGUACAUGAGGAUCACCCAUGUAGAAGGCGUGUUGC | – | – | 0.0213 | 0.0213
CCAUCAGCGGGCGGAUCGGUUGGACAUGAGGAUCACCCAUGUAGAAGGACCGGUGGAUUCCGGCGGUAGGAUAUACAUUUGGUG | – | – | 0.0091 | 0.0163
AAAAGACAUGAGGAUCACCCAUGUAAAGACGUAGGAGGAUAUGUAUGGAAACCAUACUGUACAGAAGGCCUUUGUC | 0.0238 | 0.0183 | – | –
GCUACGCCUGACAUGAGGAUCACCCAUGUUAGAUUGUUAUGUCAGGAUAUUGUCUAGAAACUAGACAAGAAGGGAUGUGUAGCU | 0.728 | 0.0665 | – | –
UCCCUGUGAGGAUAUCUCGUUCCGGUGAAAUUAGCUAGAUGGGAGAAGGCACAUGAGGAUCACCCAUGUGACGA | – | – | 0.022 | 0.0266
AGGGCUGCUCAGGAUAUCCGUAAAAGCCGAGAAGGAGAAGGGAGCACAUGAGGAUCACCCAUGUGAUCCGAAAA | – | – | 0.0216 | 0.044
CACAAUCUAUCUGAGGAUAUCAUGAAAAAAACAUGAGGAUCACCCAUGUGCAGGAAAACUGCAUAUGAGAAGGCAGAUAGAUUGC | 0.613 | 0.0291 | – | –
UUAGCGCGAGGAUAUGCGGUUUGUGCUUUGGGCCCUGGCGUACAUGAGGAUCACCCAUGUAGAAGGCGUGUUGU | – | – | 0.0247 | 0.0248
AUUUCGUCAGGAUAUCCUAGUAAUUGUUUCAUAUUUACGAAGGAGAAGGGACAUGAGGAUCACCCAUGUUGGUC | – | – | 0.0587 | 0.13
CGAGGAGGAGUGAGGAUAUCGUGUUCGAAAGAACGUGAGAAGGCACAUGAGGAUCACCCAUGUGAUACUUUUCG | – | – | 0.0136 | 0.0288
UGAGAGUCAGGAUAUCGAAGGUAGUGGAGAGGAGUGUGGUACGAGAAGGGACAUGAGGAUCACCCAUGUAGGUG | – | – | 0.322 | 0.276

Sequence | apparent Kd [1] [µM] | apparent Kd [2] [µM] | apparent Kd [3] [µM] | apparent Kd [4] [µM]
GCAGCACUCAUUAACAUGAGGAUCACCCAUGUCAAAAGACAUGAGGAUAUGCAUCUGAAGAAGAUGCAGAAGGCAUUGUGCUGC | 0.555 | 0.0256 | – | –
GCCUACUGGCGAGGAUAUUCUGUGCGGUUCCGGCUCGUGUCUGUUACAUGAGGAUCACCCAUGUGGGAGAAGGUGUCUGUGGCC | – | – | 0.00753 | 0.00741
AUUGAUGUUGAGGAUAUGCUUUUAUUUAUAAUAGCAGAAGGCGAUACAUGAGGAUCACCCAUGUUCAUGGUAGU | – | – | 0.0622 | 0.067
UUGGAGUACGUAGGAUAUGUAGGAUAUUCCUACAUGAGGAUCACCCAUGUAAGCAUGGAAGAAGGACAGAAGGACGUGCUCCAU | 0.223 | 0.0149 | – | –
AUUAUAUAGGAAGGAUAUAGAAUAUUAUUUUAACAUGAGGAUCACCCAUGUAACCUUAUGUGUAGCUAGAAGGUCCAUUUGUUA | – | – | – | 0.315
ACAGAGGCUGACAUGAGGAUCACCCAUGUUAGAUUGUUAUGUCAGGAUAUUAUCUGGCAACCAGAUGAGAAGGGACCCUCUGUG | 0.0226 | 0.00754 | – | –
UUGGACGUCGUAGGAUAUGUAGGAUAUUCCUACAUGAGGAUCACCCAUGUUGAUAUGGAAGAAGGACAGAAGGACGAUGUCCAU | 0.0318 | 0.00464 | – | –
GAGAAGAGGGAAGGAUAUACAUGAGGAUCACCCAUGUAGAUAGGUAAAAUAGGAAGAAGAAGAAUGUAGAAGGUCCGGUUUGUU | – | – | 0.0152 | 0.0159
CUGGAUCACGCAGGAUAUUACAUGAGGAUCACCCAUGUCAGGACUGCAAUAUCGUCUCCUCAUUGUGAGAAGGGCGGAAUCAUU | – | – | 0.0177 | 0.0868
UGUAAUGCUAUUGCAGAGGUUUAGAAGGAUAUACAUCGACAUGACCGUACAUGAGGAUCACCCAUGUAGAAGGUCUAACUUCGU | – | – | 0.00561 | 0.00555
AUACAACAUGAGGAUCACCCAUGUGAGGAUAUGCGAUACAUCAUCAUCAUCAUCAAUCGCAGAAGGCACAACAU | – | – | 0.0502 | 0.055
ACCUUACAUGAGGAUCACCCAUGUUAGGAUAUCUCGCCUGCGCAAUCACAGCGCAGGCAGAGAAGGGACGCGGG | – | – | 0.0303 | 0.0321
AUUAGGUCAGGAUAUACAUGAGGAUCACCCAUGUAGGUGGAACCUUUAUCGGGUGACCGUAGAAGGGACAUCAA | – | – | 0.0411 | 0.0763
UCAUAUUUACAAGGAUAUCAAUAUAAUAUAAUACCAACAUGAGGAUCACCCAUGUAUUAGCGUAAUGAGAAGGUGUAUUGUCGG | 0.0512 | 0.0414 | – | –
AAUAUAAGAGCUGGUAAAUAAAUCACAUGAGGAUCACCCAUGUAGGAUAUCAGCACGAUAAGUGCUGAGAAGGACAUCCAGCUC | – | – | 0.0134 | 0.0146
UGAAAUCAUGUAGGAUAUGCAUGGCGAAGCUACGCAGAAGGACAUGAGGAUCACCCAUGUUCGAGGGUCUGAGUACAGAUCCAA | – | – | 0.0252 | 0.162
GUCGCUAGAGGAUAUACAAUGGUAUAUGAUCCUAGUGACAUACAUGAGGAUCACCCAUGUAGAAGGCUAGUAAU | – | – | 0.0242 | 0.0217
GCACUGGAUGUAGGAUAUCAGGACGAUAAGUCCUGAGAAGGACAUGAGGAUCACCCAUGUAAAACUCACCAGUGCUAUAAUAUA | – | – | 0.0128 | 0.0177
UGUCGGAGCAGAGGAUAUUACAUGAGGAUCACCCAUGUAUGAACCAAUAGCUUGAAACAGCAAUGUAAGAAGGCUGCUCCGACA | – | – | 0.00766 | 0.0842
UGAGCGACCACAGGAUAUACUUAGGAAGACCGAGUAGAAGGGUGGAAGAGCGUGCAGUGACAUGAGGAUCACCCAUGUGGUUGU | 0.156 | 0.0701 | – | –
GUCUACCAGCUAGGAUAUGCAGUACAUUAAAAUGUAGAAGGAGCACGAUCCAGACAUGAGGAUCACCCAUGUGGGCGGUAGGCA | – | – | 0.0209 | 0.0186
AUUGUGUGAGGAUAUUAGCAGUAGACGAAUGGAGUCGUGGCUGAGAAGGCACAUGAGGAUCACCCAUGUUCCUU | – | – | – | 0.0883
GGUCGUCAUAUUAACAUGAGGAUCACCCAUGUGAAAACACAUGAGGAUAUGCAUCCUAAUUGGAUGCAGAAGGCAUGGACGACC | 0.0237 | 0.00649 | – | –
GAUUCACAUGAGGAUCACCCAUGUGAGGAUAUCUAGGUGCGGAGGCUAAGACCUCCAGAGAGAAGGCACAUGGC | – | – | 0.0242 | 0.0368
